In ChEMBL document CHEMBL3588757, “Structure-based design, synthesis and biological testing of piperazine-linked bis-epipodophyllotoxin etoposide analogs” (Bioorg Med Chem, 2015):

Tests used:
Format in all cases: functional
SK-MEL-5 [1] = assay: Cytotoxicity against human SK-MEL-5 cells assessed as cell growth at 50 uM by SRB assay; conditions: read-out: Activity
DU-145 = assay: Cytotoxicity against human DU145 cells assessed as cell growth at 50 uM by SRB assay; conditions: read-out: Activity
Method in brief: (§1)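 Measured in the NCI-60 human tumour cell line panel using five-dose testing. Growth was recorded at each dose for each cell line, and a GI50 was derived for each line.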

MCF7 = assay: Cytotoxicity against human MCF7 cells assessed as cell growth at 50 uM by SRB assay; conditions: read-out: Activity
[2] = Cytotoxicity against human Hs578T cells assessed as cell growth at 50 uM by SRB assay; conditions: Hs-578T, read-out: Activity; method in brief: as §1
HL-60(TB) = assay: Cytotoxicity against human HL-60(TB) cells by SRB assay; method in brief: as §1
RPMI-8226 = assay: Cytotoxicity against human RPMI8226 cells by SRB assay
Method in brief: (§2)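 NCI-60 panel screen; 5-dose testing giving GI50 per cell line, plus a single 10 µM one-dose test. Method details not given beyond the NCI screen.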

A549 [3] = assay: Cytotoxicity against human A549/ATCC cells by SRB assay
SK-MEL-5 [4] = assay: Cytotoxicity against human SK-MEL-5 cells by SRB assay; method in brief: as §2
OVCAR-3 [5] = assay: Cytotoxicity against human OVCAR3 cells by SRB assay; method in brief: as §2
[6] = Cytotoxicity against human NCI-ADR-RES cells by SRB assay; method in brief: as §2
ACHN = assay: Cytotoxicity against human ACHN cells by SRB assay
CCRF-CEM = assay: Cytotoxicity against human CCRF-CEM cells assessed as cell growth at 0.005 uM by SRB assay; conditions: read-out: Activity
NCI-H322M [7] = assay: Cytotoxicity against human NCI-H322M cells assessed as cell growth at 0.005 uM by SRB assay; conditions: read-out: Activity
HCT-116 [8] = assay: Cytotoxicity against human HCT116 cells assessed as cell growth at 0.005 uM by SRB assay; conditions: read-out: Activity; method in brief: as §1
SF-539 [9] = assay: Cytotoxicity against human SF539 cells assessed as cell growth at 0.005 uM by SRB assay; conditions: read-out: Activity
U-251 = assay: Cytotoxicity against human U251 cells assessed as cell growth at 0.005 uM by SRB assay; conditions: read-out: Activity
786-0 = assay: Cytotoxicity against human 786-0 cells assessed as cell growth at 0.005 uM by SRB assay; conditions: read-out: Activity
UO-31 [10] = assay: Cytotoxicity against human UO31 cells assessed as cell growth at 0.005 uM by SRB assay; conditions: read-out: Activity
PC-3 = assay: Cytotoxicity against human PC3 cells assessed as cell growth at 0.005 uM by SRB assay; conditions: read-out: Activity
HOP-92 = assay: Cytotoxicity against human HOP92 cells assessed as cell growth at 0.05 uM by SRB assay; conditions: read-out: Activity; method in brief: as §1
NCI-H226 = assay: Cytotoxicity against human NCI-H226 cells assessed as cell growth at 0.05 uM by SRB assay; conditions: read-out: Activity
NCI-H522 = assay: Cytotoxicity against human NCI-H522 cells assessed as cell growth at 0.05 uM by SRB assay; conditions: read-out: Activity
SF-539 [11] = assay: Cytotoxicity against human SF539 cells assessed as cell growth at 0.05 uM by SRB assay; conditions: read-out: Activity
OVCAR-5 = assay: Cytotoxicity against human OVCAR5 cells assessed as cell growth at 0.05 uM by SRB assay; conditions: read-out: Activity
OVCAR-8 [12] = assay: Cytotoxicity against human OVCAR8 cells assessed as cell growth at 0.05 uM by SRB assay; conditions: read-out: Activity
UO-31 [13] = assay: Cytotoxicity against human UO31 cells assessed as cell growth at 0.05 uM by SRB assay; conditions: read-out: Activity
BT-549 = assay: Cytotoxicity against human BT549 cells assessed as cell growth at 0.05 uM by SRB assay; conditions: read-out: Activity
HCC 2998 = assay: Cytotoxicity against human HCC2998 cells assessed as cell growth at 0.5 uM by SRB assay; conditions: read-out: Activity; method in brief: as §1
SW-620 [14] = assay: Cytotoxicity against human SW620 cells assessed as cell growth at 0.5 uM by SRB assay; conditions: read-out: Activity
SF-268 = assay: Cytotoxicity against human SF268 cells assessed as cell growth at 0.5 uM by SRB assay; conditions: read-out: Activity
MDA-MB-435 = assay: Cytotoxicity against human MDA-MB-435 cells assessed as cell growth at 0.5 uM by SRB assay; conditions: read-out: Activity
UACC-62 = assay: Cytotoxicity against human UACC62 cells assessed as cell growth at 0.5 uM by SRB assay; conditions: read-out: Activity
OVCAR-8 [15] = assay: Cytotoxicity against human OVCAR8 cells assessed as cell growth at 0.5 uM by SRB assay; conditions: read-out: Activity
SK-OV-3 = assay: Cytotoxicity against human SKOV3 cells assessed as cell growth at 0.5 uM by SRB assay; conditions: read-out: Activity
UO-31 [16] = assay: Cytotoxicity against human UO31 cells assessed as cell growth at 0.5 uM by SRB assay; conditions: read-out: Activity
NCI-H322M [17] = assay: Cytotoxicity against human NCI-H322M cells assessed as cell growth at 5 uM by SRB assay; conditions: read-out: Activity
COLO 205 = assay: Cytotoxicity against human COLO205 cells assessed as cell growth at 5 uM by SRB assay; conditions: read-out: Activity
HCT-116 [18] = assay: Cytotoxicity against human HCT116 cells assessed as cell growth at 5 uM by SRB assay; conditions: read-out: Activity; method in brief: as §1
SW-620 [19] = assay: Cytotoxicity against human SW620 cells assessed as cell growth at 5 uM by SRB assay; conditions: read-out: Activity
OVCAR-3 [20] = assay: Cytotoxicity against human OVCAR3 cells assessed as cell growth at 5 uM by SRB assay; conditions: read-out: Activity
A549 [21] = assay: Cytotoxicity against human A549/ATCC cells assessed as cell growth at 50 uM by SRB assay; conditions: read-out: Activity
NCI-H322M [22] = assay: Cytotoxicity against human NCI-H322M cells assessed as cell growth at 50 uM by SRB assay; conditions: read-out: Activity
[23] = read-out: LC50 (the source's name)
[24] = read-out: pLC50 (the source's name) (converted)

## COc1cc([C@@H]2c3cc4c(cc3[C@@H](NC(=O)CN3CCN(CCCCCCN5CCN(CC(=O)N[C@@H]6c7cc8c(cc7[C@@H](c7cc(OC)c(O)c(OC)c7)[C@H]7C(=O)OC[C@@H]76)OCO8)CC5)CC3)[C@H]3COC(=O)[C@H]23)OCO4)cc(OC)c1O
SK-MEL-5 [1]
  growth at 50 µM: 9%
DU-145
  growth at 50 µM: 7%
MCF7
  growth at 50 µM: 7%
[2]
  growth at 50 µM: 9%
HL-60(TB); read-out: GI50
  GI50: 0.772 µM
HL-60(TB); [23]
  CC50: > 50 µM
HL-60(TB); read-out: TGI
  TGI: 33.8 µM
HL-60(TB); read-out: pGI50 (converted)
  GI50: 0.776 µM
HL-60(TB); [24]
  CC50: > 50.1 µM
HL-60(TB); read-out: pTGI (converted)
  TGI: 33.9 µM
RPMI-8226; read-out: GI50
  GI50: 0.89 µM
RPMI-8226; [23]
  CC50: > 50 µM
RPMI-8226; read-out: TGI
  TGI: 4.9 µM
RPMI-8226; read-out: pGI50 (converted)
  GI50: 0.891 µM
RPMI-8226; [24]
  CC50: > 50.1 µM
RPMI-8226; read-out: pTGI (converted)
  TGI: 4.9 µM
A549 [3]; read-out: GI50
  GI50: 0.919 µM
A549 [3]; [23]
  CC50: > 50 µM
A549 [3]; read-out: TGI
  TGI: 15.2 µM
A549 [3]; read-out: pGI50 (converted)
  GI50: 0.912 µM
A549 [3]; [24]
  CC50: > 50.1 µM
A549 [3]; read-out: pTGI (converted)
  TGI: 15.1 µM
SK-MEL-5 [4]; read-out: GI50
  GI50: 6.93 µM
SK-MEL-5 [4]; [23]
  CC50: > 50 µM
SK-MEL-5 [4]; read-out: TGI
  TGI: > 50 µM
SK-MEL-5 [4]; read-out: pGI50 (converted)
  GI50: 6.92 µM
SK-MEL-5 [4]; [24]
  CC50: > 50.1 µM
SK-MEL-5 [4]; read-out: pTGI (converted)
  TGI: > 50.1 µM
OVCAR-3 [5]; read-out: GI50
  GI50: 8.92 µM
OVCAR-3 [5]; [23]
  CC50: > 50 µM
OVCAR-3 [5]; read-out: TGI
  TGI: > 50 µM
OVCAR-3 [5]; read-out: pGI50 (converted)
  GI50: 8.91 µM
OVCAR-3 [5]; [24]
  CC50: > 50.1 µM
OVCAR-3 [5]; read-out: pTGI (converted)
  TGI: > 50.1 µM
[6]; read-out: GI50
  GI50: > 50 µM
[6]; [23]
  CC50: > 50 µM
[6]; read-out: TGI
  TGI: > 50 µM
[6]; read-out: pGI50 (converted)
  GI50: > 50.1 µM
[6]; [24]
  CC50: > 50.1 µM
[6]; read-out: pTGI
  TGI: > 50.1 µM
ACHN; read-out: GI50
  GI50: 22.3 µM
ACHN; [23]
  CC50: > 50 µM
ACHN; read-out: TGI
  TGI: > 50 µM
ACHN; read-out: pGI50 (converted)
  GI50: 22.4 µM
ACHN; [24]
  CC50: > 50.1 µM
ACHN; read-out: pTGI (converted)
  TGI: > 50.1 µM
CCRF-CEM
  growth at 0.005 µM: 102%
NCI-H322M [7]
  growth at 0.005 µM: 98%
HCT-116 [8]
  growth at 0.005 µM: 93%
SF-539 [9]
  growth at 0.005 µM: 94%
U-251
  growth at 0.005 µM: 102%
786-0
  growth at 0.005 µM: 89%
UO-31 [10]
  growth at 0.005 µM: 94%
PC-3
  growth at 0.005 µM: 93%
HOP-92
  growth at 0.05 µM: 82%
NCI-H226
  growth at 0.05 µM: 87%
NCI-H522
  growth at 0.05 µM: 99%
SF-539 [11]
  growth at 0.05 µM: 96%
OVCAR-5
  growth at 0.05 µM: 89%
OVCAR-8 [12]
  growth at 0.05 µM: 108%
UO-31 [13]
  growth at 0.05 µM: 97%
BT-549
  growth at 0.05 µM: 87%
HCC 2998
  growth at 0.5 µM: 82%
SW-620 [14]
  growth at 0.5 µM: 63%
SF-268
  growth at 0.5 µM: 74%
MDA-MB-435
  growth at 0.5 µM: 84%
UACC-62
  growth at 0.5 µM: 70%
OVCAR-8 [15]
  growth at 0.5 µM: 111%
SK-OV-3
  growth at 0.5 µM: 97%
UO-31 [16]
  growth at 0.5 µM: 92%
NCI-H322M [17]
  growth at 5 µM: 99%
COLO 205
  growth at 5 µM: 54%
HCT-116 [18]
  growth at 5 µM: 40%
SW-620 [19]
  growth at 5 µM: 37%
OVCAR-3 [20]
  growth at 5 µM: 63%
A549 [21]
  growth at 50 µM: -37%
NCI-H322M [22]
  growth at 50 µM: 37%
